In ChEMBL document CHEMBL1128252, “Synthesis and anti-HIV-1 activity of 4,5,6,7-tetrahydro-5-methylimidazo [4,5,1-jk][1,4]benzodiazepin-2(1H)-one (TIBO) derivatives. 3” (J Med Chem, 1995):

How the values were obtained:
[1] = system: Human immunodeficiency virus 1; experiment: (§1) Effective concentration required to achieve 50% protection of MT-4 cells against the cytopathic effect of HIV-1.; format: functional, organism-based; settings: Human immunodeficiency virus 1, MT4
In short: (§2)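 MT-4 cells infected with HIV-1 and incubated with a range of compound concentrations. Viable cells were counted 5 days post-infection by MTT staining. IC50 is the concentration protecting 50% of cells from virus-induced cytopathic effect. Values are means over n assays, where n varies per compound.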

[2] = system: Human immunodeficiency virus 1; experiment: as §1; format: functional, organism-based, MT4; in short: as §2
MT4 [3] = experiment: Effective concentration of compound required to achieve 50% protection of MT-4 cells against the cytopathic effect of HIV-1 number of experiments = 6; format: functional, cell-based; settings: Homo sapiens; in short: as §2
MT4 [4] = experiment: Effective concentration of compound required to achieve 50% protection of MT-4 cells against the cytopathic effect of HIV-1 number of experiments = 8; format: functional, cell-based; settings: Homo sapiens; in short: as §2
MT4 [5] = experiment: Effective concentration of compound required to achieve 50% protection of MT-4 cells against the cytopathic effect of HIV-1 number of experiments = 4; format: functional, cell-based; settings: Homo sapiens; in short: as §2
MT4 [6] = experiment: Effective concentration of compound required to achieve 50% protection of MT-4 cells against the cytopathic effect of HIV-1 number of experiments = 53; format: functional, cell-based; settings: Homo sapiens; in short: as §2
MT4 [7] = experiment: Effective concentration of compound required to achieve 50% protection of MT-4 cells against the cytopathic effect of HIV-1 number of experiments = 20; format: functional, cell-based; settings: Homo sapiens; in short: as §2
MT4 [8] = experiment: Effective concentration of compound required to achieve 50% protection of MT-4 cells against the cytopathic effect of HIV-1 number of experiments = 24; format: functional, cell-based; settings: Homo sapiens; in short: as §2
[9] = Human immunodeficiency virus 1, MT4

Compound	IC50 [1] [µM]	also measured
CC1Cn2c(O)nc3cccc(c32)CN1 (stereo not drawn)	> 250	
CCCC1CNCc2cccc3nc(O)n1c23 (stereo not drawn)		IC50 [2, 9]: > 250 µM
CCCN1Cc2cccc3[nH]c(=O)n(c23)C(C(C)C)C1 (stereo not drawn)	73.3	
CCCN1Cc2cccc3nc(O)n(c23)CC1=O		IC50 [2, 9]: > 250 µM
CC(C)=CCN1[C@H](C)Cn2c(=S)[nH]c3cc(Cl)cc(c32)[C@H]1C	0.48	
CCCN1Cc2cccc3nc(O)n(c23)C(c2ccccc2)C1 (stereo not drawn)	> 250	
CCCC1Cn2c(O)nc3cccc(c32)CN1 (stereo not drawn)		IC50 [2, 9]: > 250 µM
C[C@@H]1CN(CC2CC2)Cc2cc(Cl)cc3[nH]c(=S)n1c23		IC50 (MT4 [3]): 2180 nM
CC1(C)Cn2c(O)nc3cccc(c32)CN1	> 250	
C/C=C1/CC2Cn3c(S)nc4cc(Cl)cc(c43)CN2C1 (stereo not drawn)	3.76	
CC(C)C1CNCc2cccc3nc(O)n1c23 (stereo not drawn)		IC50 [2, 9]: > 250 µM
Sc1nc2cc(Cl)cc3c2n1CCN1CCCC31 (stereo not drawn)	> 2	
CC(C)=CCN1Cc2cccc3nc(O)n(c23)C[C@H]1C		IC50 (MT4 [4]): 3.32 µM
CC(C)=CCN1[C@H](C)Cn2c(=O)[nH]c3cc(Cl)cc(c32)[C@H]1C	0.23	
C[C@@H]1Cn2c(O)nc3cc(Cl)cc(c32)CN1		IC50 [2, 9]: > 250 µM
S=c1[nH]c2cccc3c2n1-c1ccccc1N(CC1CC1)C3		IC50 [2, 9]: > 10 µM
C=C(C)CN1Cc2cccc3[nH]c(=O)n(c23)CC1CC (stereo not drawn)		IC50 (MT4 [5]): > 50 µM
CC(C)[C@H]1Cn2c(O)nc3cccc(c32)CN1		IC50 [2, 9]: > 250 µM
CC(C)C1Cn2c(O)nc3cccc(c32)CN1 (stereo not drawn)	> 250	
CC(C)=CCN1Cc2cc(Cl)cc3[nH]c(=O)n(c23)C[C@H]1C		IC50 [2, 9]: 0.18 µM
CCCC1CN(CCC)Cc2cccc3[nH]c(=O)n1c23 (stereo not drawn)		IC50 [2, 9]: > 180 µM
C=C(C)CN1Cc2cccc3[nH]c(=O)n(c23)C(CCC)C1 (stereo not drawn)		IC50 [2, 9]: 48.1 µM
C=C(C)CN1Cc2cccc3[nH]c(=O)n(c23)CC1(C)C	23.1	
CC1NCCn2c(O)nc3cccc1c32 (stereo not drawn)	> 250	

Compound	IC50 [1] [µM]	also measured
O=C1Nc2ccccc2-n2c(S)nc3cccc1c32	> 250	
CCCN1Cc2cc(Cl)cc3[nH]c(=S)n(c23)C(=O)C1C (stereo not drawn)	> 50	
C=C(C)CN1Cc2cccc3nc(O)n(c23)CC1CCC (stereo not drawn)		IC50 [2, 9]: > 10 µM
CC(C)=CCN1Cc2cc(Cl)cc3nc(S)n(c23)C[C@H]1C		IC50 (MT4 [6]): 43 nM
Oc1nc2cccc3c2n1CC1CCCN1C3 (stereo not drawn)	> 250	
CCCN1C(=O)c2cccc3nc(O)n(c23)CC1C (stereo not drawn)		IC50 (MT4 [5]): > 250 µM
CC(C)=CCN1Cc2c(Cl)ccc3nc(S)n(c23)C[C@H]1C		IC50 (MT4 [7]): 5 nM
CC(C)=CCN1CCn2c(S)nc3cccc(c32)C1c1ccccc1 (stereo not drawn)	> 2	
C=C(C)CN1Cc2cccc3nc(O)n(c23)C[C@@H]1C(C)C	> 10	
Oc1nc2cccc3c2n1CC1CCCCN1C3 (stereo not drawn)		IC50 (MT4 [4]): > 250 µM
CC(C)=CCN1Cc2cccc3nc(S)n(c23)C[C@@H]1C(C)C	> 10	
C[C@@H]1Cn2c(S)nc3cc(Cl)cc(c32)CN1CC1CC1	0.034	
O=C1CCC2c3cc(Cl)cc4nc(S)n(c34)CCN12 (stereo not drawn)		IC50 [2, 9]: > 250 µM
CC(C)=CCN1CCn2c(=S)[nH]c3ccc(Cl)c(c32)C1		IC50 [2, 9]: 0.046 µM
CC(C)=CCN1CCn2c(=O)[nH]c3ccc(Cl)c(c32)C1C (stereo not drawn)		IC50 [2, 9]: 0.145 µM
CCCN1CCn2c(=S)[nH]c3cccc(c32)C1C (stereo not drawn)	2.43	
C=C(C)CN1Cc2cccc3[nH]c(=O)n(c23)CC1C (stereo not drawn)		IC50 (MT4 [8]): 34.7 µM
CC(C)=CCN1CCn2c(=S)[nH]c3ccc(Cl)c(c32)C1C (stereo not drawn)		IC50 [2, 9]: 0.012 µM
C=C(C)CN1Cc2cccc3[nH]c(=O)n(c23)C(C)C1 (stereo not drawn)	32.1	
CC(C)=CCN1CCn2c(=O)[nH]c3cccc(c32)C1C (stereo not drawn)		IC50 [2, 9]: 12.1 µM
C=C(C)CN1Cc2cccc3[nH]c(=O)n(c23)C(C(C)C)C1 (stereo not drawn)		IC50 [2, 9]: 12.6 µM
CC(C)=CCN1CC(C)n2c(S)nc3cccc(c32)C1C (stereo in doubt; 1bg)		IC50 ([2]; mt4): 25.8 µM
CC(C)=CCN1CC(C)n2c(S)nc3cccc(c32)C1C (stereo in doubt; 1bh)		IC50 ([2]; mt4): > 10 µM

More lines, main results first:

IC50 [1] [µM]	Compound	also measured
0.026	C=C(C)CN1Cc2cccc3nc(S)n(c23)C[C@H]1C	
> 10	CC(C)=CCN1Cc2cccc3nc(O)n(c23)C[C@@H]1C(C)C	
> 250	Oc1nc2cccc3c2n1CC(c1ccccc1)NC3 (stereo not drawn)	
> 10	C=C(C)CN1Cc2cccc3nc(O)n(c23)CC1c1ccccc1 (stereo not drawn)	
> 83	CCCN1CCn2c(=O)[nH]c3cccc(c32)C1C (stereo not drawn)	
> 2	CC(C)=CCN1CCn2c(S)nc3cc(Cl)c4c(c32)C1CC4 (stereo not drawn)	
> 2	CC(C)=CCN1CCn2c(S)nc3cc(Cl)cc(c32)C1CC(C)C (stereo not drawn)	
> 10	CC(C)=CCN1Cc2cc(Cl)cc3nc(O)n(c23)C[C@@H]1C(C)C	
> 2	CC(C)=CCN1CCn2c(O)nc3cc(Cl)cc(c32)C1CC(C)C (stereo not drawn)	
> 10	CC(C)=CCN1[C@@H](C)Cn2c(S)nc3cc(Cl)cc(c32)[C@@H]1C	
> 10	C=C1CC2Cn3c(S)nc4cc(Cl)cc(c43)CN2C1 (stereo not drawn)	
> 250	C=C(C)CN1Cc2cccc3nc(O)n(c23)C(c2ccccc2)C1 (stereo not drawn)	
0.023	CC(C)=CCN1CCn2c(=S)[nH]c3cc(Cl)cc(c32)C1C (stereo not drawn)	
56.7	CC(C)=CCN1Cc2cccc3nc(O)n(c23)C(C)C1C (stereo not drawn)	
0.16	CC(C)=CCN1CCn2c(=O)[nH]c3cc(Cl)cc(c32)C1C (stereo not drawn)	
> 10	CC(C)=CCN1Cc2cc(Cl)cc3nc(S)n(c23)C[C@H]1C(C)C	
0.06	C[C@@H]1Cn2c(S)nc3cccc(c32)CN1CC1CC1	
> 250	Oc1nc2cccc3c2n1C(c1ccccc1)CNC3 (stereo not drawn)	
1.15	CC(C)=CCN1C(C)Cn2c(=S)[nH]c3cccc(c32)C1C (stereo not drawn)	IC50 (MT4 [4]): 0.042 µM
> 5	CC(C)=CCN1[C@@H](C)Cn2c(=O)[nH]c3cc(Cl)cc(c32)[C@@H]1C	
> 250	CCC1Cn2c(O)nc3cccc(c32)CN1 (stereo not drawn)	
> 2	S=c1[nH]c2cc(Cl)cc3c2n1CCN1CCCCC31 (stereo not drawn)	
0.67	C=C(C)CN1Cc2cc(Cl)cc3[nH]c(=S)n(c23)[C@@H](C)C1	
> 250	CC1CNCc2cccc3nc(O)n1c23 (stereo not drawn)	
> 10	CC(C)[C@H]1Cn2c(O)nc3cc(Cl)cc(c32)CN1	
0.078	CC(C)=CCN1CCn2c(=S)[nH]c3cccc(c32)C1C (stereo not drawn)	
14.3	CC(C)=CCN1Cc2cccc3[nH]c(=S)n(c23)C(C)C1C (stereo not drawn)	IC50 [2, 9]: 2.22 µM
13.4	CC1C(C)n2c(S)nc3cccc(c32)CN1CC1CC1 (stereo not drawn)	
0.16	CC(C)=CCN1CCn2c(=S)[nH]c3cc(Cl)cc(c32)C1	
